Tests used:
C653 = assay: Antineoplastic activity against C653 cell line in which [3H]-thymidine was incorporated into DNA; format: functional, Mus musculus; set-up: concentration or dose not given beside the values
Method in brief: (§1)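 Mouse leukemic/myeloma/hybridoma lines kept at 37 °C in RPMI 1640 with 10% heat-inactivated FBS, penicillin, streptomycin, 50 μM mercaptoethanol. 2×10^4 cells/well exposed to drug at 40 μM for 48 h. Drug was diluted from 0.1 M ethanol stock into medium, and controls received ethanol-containing medium. [3H]thymidine (0.1 μCi/well) was then added for 24 h. Cells were harvested onto glass-fibre filters and water-washed, and DNA-incorporated counts were taken by scintillation as % of control.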

R6X-B15 = assay: Antineoplastic activity against R6X-B15 cell line in which [3H]thymidine was incorporated into DNA; format: functional, Mus musculus; method in brief: as §1
WEHI3B = assay: Antineoplastic activity against WEHI 3B cell line in which [3H]thymidine was incorporated into DNA; format: functional, Mus musculus; set-up: concentration or dose not given beside the values; method in brief: as §1
X63/OMIL3 cell line = assay: Antineoplastic activity against X63/OMIL3 cell line in which [3H]thymidine was incorporated into DNA; format: functional, Mus musculus; set-up: concentration or dose not given beside the values; method in brief: as §1
[1] = Compound was evaluated for WEHI-3B cell viability after 48 hour at a concentration of 10 uM of compound was reported.; format: functional, Mus musculus
Method in brief: (§2)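 WEHI-3B cells were treated with drug at 0–30 μM for 24 or 48 h in RPMI 1640 with 10% FBS at 37 °C. Cells were then diluted 1:10 in 2.5% trypan blue and counted by light microscopy, with dye-stained cells scored dead. Viability is given as % of untreated control.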

[2] = Compound was evaluated for WEHI-3B cell viability after 48 hour at a concentration of 2.5 uM of compound was reported.; format: functional, Mus musculus; method in brief: as §2
[3] = Compound was evaluated for WEHI-3B cell viability after 48 hour at a concentration of 30 uM of compound was reported.; format: functional, Mus musculus; method in brief: as §2
[4] = Compound was evaluated for WEHI-3B cell viability after 48 hour at a concentration of 5 uM of compound was reported.; format: functional, Mus musculus; method in brief: as §2
[5] = Compound was evaluated for WEHI-3B cell viability after 24 hour at a concentration of 0 uM of compound was reported.; format: functional, Mus musculus; method in brief: as §2
[6] = Compound was evaluated for WEHI-3B cell viability after 24 hour at a concentration of 1.25 uM of compound was reported.; format: functional, Mus musculus; method in brief: as §2
[7] = Compound was evaluated for WEHI-3B cell viability after 24 hour at a concentration of 10 uM of compound was reported.; format: functional, Mus musculus; method in brief: as §2
[8] = Compound was evaluated for WEHI-3B cell viability after 24 hour at a concentration of 2.5 uM of compound was reported.; format: functional, Mus musculus; method in brief: as §2
[9] = Compound was evaluated for WEHI-3B cell viability after 24 hour at a concentration of 5 uM of compound was reported.; format: functional, Mus musculus; method in brief: as §2
[10] = Compound was evaluated for WEHI-3B cell viability after 48 hour at a concentration of 0 uM of compound was reported.; format: functional, Mus musculus; method in brief: as §2
[11] = Compound was evaluated for WEHI-3B cell viability after 48 hour at a concentration of 1.25 uM of compound was reported.; format: functional, Mus musculus; method in brief: as §2
[12] = Compound was evaluated for WEHI-3B cell viability after 24 hour at a concentration of 30 uM of compound was reported.; format: functional, Mus musculus; method in brief: as §2
[13] = Time course effect on killing of WEHI 3B cells at 30 uM concentration, cells were incubated with it 0 minutes before addition of [3H]thymidine; format: functional, cell-based; settings: Mus musculus, WEHI3B
Method in brief: (§3)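 Mouse WEHI 3B cells (RPMI 1640, 10% heat-inactivated FBS, penicillin, streptomycin, 50 μM mercaptoethanol, 37 °C) were seeded at 2×10^4 cells/well. Drug was diluted from 0.1 M ethanol stock into medium, with an ethanol vehicle control. After the stated preincubation, [3H]thymidine (0.1 μCi/well) was added for a further 24 h at 37 °C. Cells were harvested on glass-fibre filters, water-washed and scintillation-counted. Result is % cell survival versus control, mean ± SD, n = 8.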

[14] = Time course effect on killing of WEHI 3B cells at 30 uM concentration, cells were incubated with it 24 hr before addition of [3H]thymidine; format: functional, cell-based; settings: Mus musculus, WEHI3B; method in brief: as §3
[15] = Time course effect on killing of WEHI 3B cells at 30 uM concentration, cells were incubated with it 3 hr before addition of [3H]thymidine; format: functional, cell-based; settings: Mus musculus, WEHI3B; method in brief: as §3
[16] = Time course effect on killing of WEHI 3B cells at 30 uM concentration, cells were incubated with it 48 hours before addition of [3H]thymidine; format: functional, cell-based; settings: Mus musculus, WEHI3B; method in brief: as §3
[17] = Time course effect on killing of WEHI 3B cells at 30 uM concentration, cells were incubated with it 6 hr before addition of [3H]thymidine; format: functional, cell-based; settings: Mus musculus, WEHI3B; method in brief: as §3
[18] = Time course effect on killing of WEHI 3B cells at 30 uM concentration, cells were incubated with it 72 hours before addition of [3H]thymidine; format: functional, cell-based; settings: Mus musculus, WEHI3B; method in brief: as §3
[19] = Time course effect on killing of WEHI 3B cells at 40 uM concentration, cells were incubated with it 0 mins before addition of [3H]thymidine; format: functional, cell-based; settings: Mus musculus, WEHI3B; method in brief: as §3
[20] = Time course effect on killing of WEHI 3B cells at 40 uM concentration, cells were incubated with it 24 hr before addition of [3H]-thymidine; format: functional, cell-based; settings: Mus musculus, WEHI3B; method in brief: as §3
[21] = Time course effect on killing of WEHI 3B cells at 40 uM concentration, cells were incubated with it 3 hr before addition of [3H]thymidine; format: functional, cell-based; settings: Mus musculus, WEHI3B; method in brief: as §3
[22] = Time course effect on killing of WEHI 3B cells at 40 uM concentration, cells were incubated with it 48 hr before addition of [3H]thymidine; format: functional, cell-based; settings: Mus musculus, WEHI3B; method in brief: as §3
[23] = Time course effect on killing of WEHI 3B cells at 40 uM concentration, cells were incubated with it 6 hours before addition of [3H]-thymidine; format: functional, cell-based; settings: Mus musculus, WEHI3B; method in brief: as §3
[24] = Time course effect on killing of WEHI 3B cells at 40 uM concentration, cells were incubated with it 72 hr before addition of [3H]thymidine; format: functional, cell-based; settings: Mus musculus, WEHI3B; method in brief: as §3

CCCCCCCCCCCCCCCCOC[C@H](CO[C@@H]1O[C@@H](CO)[C@@H](O)[C@H](O)[C@@H]1O)OC
Control (C653): 7%
Control (R6X-B15): 75%
Control (WEHI3B): 26%
Control (X63/OMIL3 cell line): 42%

CCCCCCCCCCCCCCCCOC[C@@H](COP(=O)([O-])OCC[N+](C)(C)C)OC
Control (C653): 5%
Control (R6X-B15): 45%
Control (WEHI3B): 0.3%
Control (X63/OMIL3 cell line): 2.5%

CCCCCCCCCCCCCCCCOC[C@H](CS[C@@H]1O[C@@H](CO)[C@@H](O)[C@H](O)[C@H]1O)OC
Control (C653): 78%
Control (R6X-B15): 98%
Control (WEHI3B): 80%
Control (X63/OMIL3 cell line): 84%

CCCCCCCCCCCCCCCCOC[C@H](COP(=O)([O-])OCC[N+](C)(C)C)OC
Control (C653): 4%
Control (R6X-B15): 55%
Viable cells [1]: 0%
Viable cells [2]: 18%
Viable cells [3]: 0%
Viable cells [4]: 1%
Viable cells [5]: 100%
Viable cells [6]: 44%
Viable cells [7]: 0%
Viable cells [8]: 39%
Viable cells [9]: 8%
Viable cells [10]: 100%
Viable cells [11]: 48%
Control (WEHI3B): 0.4%
Control (X63/OMIL3 cell line): 3%
Viable cells [12]: 0%

CCCCCCCCCCCCCCCCOC[C@@H](CO[C@@H]1O[C@@H](CO)[C@@H](O)[C@H](O)[C@@H]1O)OC
Control (C653): 70%
Control (R6X-B15): 89%
Control (WEHI3B): 82%
Control (X63/OMIL3 cell line): 95%

CCCCCCCCCCCCCCCCOC[C@H](CS[C@H]1O[C@@H](CO)[C@@H](O)[C@H](O)[C@H]1O)OC
Control (C653): 13%
Control (R6X-B15): 66%
Viable cells [1]: 0.3%
Viable cells [2]: 64%
Viable cells [3]: 0%
Viable cells [4]: 25%
Cell survival [13]: 79%
Cell survival [14]: 48%
Cell survival [15]: 57%
Cell survival [16]: 46%
Cell survival [17]: 53%
Cell survival [18]: 25%
Cell survival [19]: 49%
Cell survival [20]: 20%
Cell survival [21]: 49%
Cell survival [22]: 0.5%
Cell survival [23]: 27%
Cell survival [24]: 0%
Viable cells [5]: 100%
Viable cells [6]: 90%
Viable cells [7]: 53%
Viable cells [8]: 75%
Viable cells [9]: 64%
Viable cells [10]: 100%
Viable cells [11]: 72%
Control (WEHI3B): 7%
Control (X63/OMIL3 cell line): 71%
Viable cells [12]: 48%
